Measured values collected from several papers.
Target: Kappa-type opioid receptor (OPRK1, Homo sapiens, UniProt P41145)
Read-out: ligand displacement
Tested at: 10 µM

SMILES | technique | setting | inhibition [%]
C[C@@H]1N=C(c2ccccc2F)c2cc(Br)ccc2-n2cnc(C(=O)O)c21 | radioligand | – | 62.8
COCc1c(-c2cc3cc(C)cc(OC)c3s2)c2c(N)ncnn2c1CN1CCNC(=O)C1 | radioligand | – | 17
CC(C)N1CCC[C@H]1CNC(=O)c1cn(C2CCCC2)c(=O)c2c1c1ccccc1n2C | radioligand | – | 5
Clc1ccc2c(C3CCN(CCc4c[nH]c5ccccc45)CC3)c[nH]c2c1 | radioligand | – | 79
c1ccc(C2CCN(c3cnc4c(N5CCOCC5)nccn34)CC2)cc1 | – | – | 6.44
c1ccc(C(NCCNC(c2ccccc2)c2ccccc2)c2ccccc2)cc1 | – | – | 88
C[C@@H]1C[C@H]2O[C@@H]2/C=C\C=C\C(=O)Cc2c(Cl)c(O)cc(O)c2C(=O)O1 | radioligand | cell membranes | -56
C[C@H](C(=O)N[C@H]1COc2ccccc2[C@@H]1S(C)(=O)=O)c1ccc(F)cc1 | – | – | 1
CCc1ccccc1C(=O)Nc1n[nH]c2c(C)c(F)c(C3C(C#N)=C(C)N(C)C(C)=C3C#N)cc12 | – | – | 16.1
COc1ccc(C(=O)NCc2cc(C(C)C)no2)cc1OC1CCN(C)CC1 | radioligand | – | 22
